Tests used:
[1] = test system: Trypanosoma brucei brucei; test: Antitrypanosomal activity against Trypanosoma brucei brucei assessed as parasite growth inhibition; type: functional, organism-based
[2] = Selectivity index, ratio of EC50 for cytotoxicity against mouse primary macrophage to EC50 for antileishmanial activity against Leishmania infantum MHOM/MA(BE)/67 infected in mouse primary peritoneal macrophages; type: toxicity; settings: read-out: Ratio EC50
Macrophage = test: Cytotoxicity against mouse primary macrophage cells assessed as reduction in cell viability; type: cell-based
Summary of the method: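 Macrophage toxicity was scored microscopically within the L. infantum assays, using cell detachment, lysis and granulation. At least 500 cells over adjacent fields were scored semi-quantitatively, and CC₅₀ was taken from % reduction in normal cells versus untreated controls.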

Leishmania infantum = test: Antileishmanial activity against Leishmania infantum MHOM/MA(BE)/67 infected in mouse primary peritoneal macrophages treated 2 hrs post-infection and incubated for 5 days by Giemsa staining based microscopic analysis; type: functional, organism-based; settings: MHOM/MA(BE)/67, Peritoneal macrophage
Summary of the method: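 Peritoneal macrophages from mice, harvested 2 days after 2% potato starch stimulation, infected after 48 h with L. infantum in supplemented RPMI-1640 with 5% FCS. Compounds were added 2 h post-infection as a 10-point 4-fold dilution series, final DMSO <1%, and incubated 5 days at 37 °C, 5% CO₂. Amastigotes per macrophage were counted after 10% Giemsa staining, and IC₅₀ was taken from % reduction versus untreated-infected controls.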

[3] = Selectivity index, ratio of EC50 for cytotoxicity against human MRC5 cells to EC50 for antitrypanosomal activity against Trypanosoma cruzi Tulahuen CL2 infected in human MRC5 cells; type: toxicity, cell-based; settings: read-out: Ratio EC50
Summary of the method: (§1)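 Selectivity index is the MRC-5 EC₅₀ divided by the parasite EC₅₀.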

MRC5 = test: Cytotoxicity against human MRC5 cells assessed as reduction in cell viability after 3 days by resazurin dye based fluorimetric analysis; settings: MRC5, 72 h
Summary of the method: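 MRC-5_SV2 cells, 1.5×10⁵ cells/mL in MEM with Earl's salts, L-glutamine, NaHCO₃ and 5% inactivated FCS, were exposed 3 days at 37 °C, 5% CO₂ to a 10-point 4-fold dilution series, final DMSO <1%. Resazurin was added for 4 h, fluorescence read at ex 550/em 590 nm, and IC₅₀ derived versus untreated and medium controls.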

Trypanosoma cruzi = test: Antitrypanosomal activity against Trypanosoma cruzi Tulahuen CL2 infected in human MRC5 cells assessed as inhibition of parasite growth incubated for 7 days by chlorophenol red-fl-D-galactopyranoside based spectrophotometric analysis; type: functional, organism-based; settings: Tulahuen CL2, MRC5, 168 h
Summary of the method: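 T. cruzi Tulahuen CL2 β-galactosidase strain was maintained on MRC-5_SV2 cells. Wells held 4×10³ cells plus 4×10⁴ parasites with a 10-point 4-fold compound series, final DMSO <1%. After 7 days at 37 °C, 5% CO₂, substrate was added and absorbance read at 540 nm after 4 h at 37 °C. IC₅₀ was taken from % reduction versus infected and uninfected controls.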

[4] = test system: Trypanosoma brucei rhodesiense; test: Antitrypanosomal activity against Trypanosoma brucei rhodesiense assessed as parasite growth inhibition; type: functional, organism-based
[5] = Selectivity index, ratio of EC50 for human MRC5 cells to EC50 for antitrypanosomal activity against Trypanosoma brucei brucei; type: toxicity; settings: read-out: Ratio EC50; summary of the method: as §1
[6] = Selectivity index, ratio of EC50 for human MRC5 cells to EC50 for antitrypanosomal activity against Trypanosoma brucei rhodesiense; type: toxicity; settings: read-out: Ratio EC50; summary of the method: as §1

| Compound | EC50 [1] [µM] | selectivity ratio [2] | EC50 (Macrophage) [µM] | EC50 (Leishmania infantum) [µM] | selectivity ratio [3] | EC50 (MRC5) [µM] | EC50 (Trypanosoma cruzi) [µM] | EC50 [4] [µM] | selectivity ratio [5] | selectivity ratio [6] |
| --- | --- | --- | --- | --- | --- | --- | --- | --- | --- | --- |
| Nc1ncnc2c1c(Cl)cn2[C@@H]1O[C@H](CO)[C@@H](F)[C@H]1O | 0.13 | 1 | 0.13 | 0.09 | 194 | 13.8 | 0.071 | 0.031 | 108 | 448 |
| Nc1ncnc2c1c(-c1ccc(Cl)cc1)cn2[C@@H]1O[C@H](CO)[C@H](F)[C@H]1O | 5.22 | 1 | 8 | 5 | 130 | 21.7 | 0.17 | 2.27 | 4 | 10 |
| Cc1cn([C@@H]2O[C@H](CO)[C@@H](F)[C@H]2O)c2ncnc(N)c12 | 0.96 | > 2 | > 64 | 38.4 | > 5 | > 64 | 13.1 | 0.21 | > 67 | > 312 |
| NC(=O)c1cn([C@@H]2O[C@H](CO)[C@@H](F)[C@H]2O)c2ncnc(N)c12 | 2.34 | 1 | 32 | 32.5 | < 1 | 2.38 | 7.1 | 0.12 | 1 | 20 |
| Nc1ncnc2c1c(-c1ccc(Cl)cc1)cn2[C@@H]1O[C@H](CO)[C@@H](F)[C@H]1O | 7.02 | 3 | 32 | 12.7 | 23 | 16.9 | 0.74 | 5.18 | 2 | 2 |
| COc1ccc(-c2cn([C@@H]3O[C@H](CO)[C@@H](F)[C@H]3O)c3ncnc(N)c23)cc1 | 43.6 | 1 | 32 | 32.5 | 2 | 14.1 | 8.61 | 25.7 | < 1 | < 1 |
| C#Cc1cn([C@@H]2O[C@H](CO)[C@@H](F)[C@H]2O)c2ncnc(N)c12 | 0.04 | 1 | 0.13 | 0.13 | 4 | 0.16 | 0.04 | 0.02 | 4 | 7 |
| Nc1ncnc2c1ccn2[C@@H]1O[C@H](CO)[C@@H](F)[C@H]1O | 22.2 | > 2 | > 64 | 23.4 | > 7 | > 64 | 9.09 | 1.47 | > 2 | > 44 |
| Nc1ncnc2c1ncn2[C@@H]1O[C@H](CO)[C@@H](F)[C@H]1O | 0.032 | > 2 | > 32 | 27.5 | 9 | 4.92 | 0.55 | 0.017 | 154 | 296 |
| Nc1ncnc2c1c(I)cn2[C@@H]1O[C@H](CO)[C@@H](F)[C@H]1O | 0.032 | 9 | 22 | 2.33 | 170 | 6.65 | 0.039 | 0.0077 | 201 | 826 |
| Nc1ncnc2c1c(-c1ccc(Cl)c(Cl)c1)cn2[C@@H]1O[C@H](CO)[C@@H](F)[C@H]1O | 2.7 | 3 | 8 | 2.83 | 19 | 4.14 | 0.22 | 1.55 | 1 | 2 |
| Nc1ncnc2c1c(-c1ccc(Cl)c(Cl)c1)cn2[C@@H]1O[C@H](CO)[C@H](F)[C@H]1O | 2.34 | 2 | 8 | 3.87 | 35 | 7.38 | < 0.21 | 1.72 | 3 | 4 |
| Nc1ncnc2c1c(-c1ccccc1)cn2[C@@H]1O[C@H](CO)[C@@H](F)[C@H]1O | 32 | 1 | > 64 | 50.8 | > 7 | > 64 | 9.14 | 32.7 | > 2 | > 1 |
| Nc1ncnc2c1c(Br)cn2[C@@H]1O[C@H](CO)[C@H](F)[C@H]1O | 0.032 | 2 | 20 | 8.2 | < 1 | 0.75 | 7.46 | 0.0049 | 23 | 152 |
| Nc1ncnc2c1c(-c1ccc(Cl)c(F)c1)cn2[C@@H]1O[C@H](CO)[C@H](F)[C@H]1O | 4.22 | 1 | 8 | 5.95 | 44 | 18.6 | 0.42 | 1.43 | 4 | 13 |
